Data set [1] in a line: folding enthalpy; higher = less favourable; fluorescence melt of hairpins on a sequencing array, two-state fit. Conditions: sodium 0.088 M. In a few lines:
(§1)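 To match UV melts, fitted temperatures were raised by 9.35 °C. These fits were bootstrapped two-state models that gave melting temperature and folding enthalpy, combined by inverse variance over four replicates. The input was normalised Cy3 fluorescence of library hairpins with annealed Cy3 and quencher oligos on a sequenced MiSeq flow cell, imaged in 50 mM Na-HEPES pH 8.0, 25 mM NaCl in 2.5 °C steps up to 60 °C.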

A short description of data set [2]: melting temperature; fluorescence melt of hairpins on a sequencing array, two-state fit, raised by 9.35 °C to match UV melts. Conditions: sodium 0.088 M. In a few lines: as §1

Consider GTGCACGGAAACGTGTAC ((.((((....)))).)), for which the folding enthalpy in data set [1] was -41.8 kcal/mol. Also, the Tm in data set [2] came to 55.8 °C.

Take GTGCACTCGAAAGAGCAC (((..(((....)))))): the folding enthalpy in data set [1] was -27.8 kcal/mol. Also, the Tm in data set [2] was 45.2 °C.

Consider GTGCAGGGAAACTTGCGC (.(((.(....).))).), for which the folding enthalpy in data set [1] is -31.2 kcal/mol. Moreover, the Tm in data set [2] was 42 °C.

Take GTGCATCCGAAAGGACAC (((..(((....)))))): the folding enthalpy in data set [1] is -11.7 kcal/mol. The Tm in data set [2] came out at 38.2 °C.

As to GTGCCAACGAAAGTTCAC (((..(((....)))))), the folding enthalpy in data set [1] is -4.38 kcal/mol. For the same sequence, in data set [2], the Tm stood at 36.3 °C.

GTGCCACGAAAGTGCCAC (((.(((....))).))): the folding enthalpy in data set [1] was -20.5 kcal/mol. Further, the Tm in data set [2] turned out to be 47.6 °C.

GTGCCACGAAAGTGTCAC (((.(((....))).))): the folding enthalpy in data set [1] was -30 kcal/mol. Also, the Tm in data set [2] came out at 53.1 °C.

As to GTGCCAGGAAACCGGCAC (((((.(....).))))), in data set [1], the folding enthalpy is -42.2 kcal/mol. Further, in data set [2], the Tm was found to be 59.2 °C.

GTGCCCCGAAAGGGACAC (((.(((....))).))): the folding enthalpy in data set [1] was -42.9 kcal/mol. In addition, the Tm in data set [2] came out at 62.5 °C.

Take GTGCCCGAAAGGGGCCAC ((((((....)))..))): the folding enthalpy in data set [1] was -10.9 kcal/mol. In addition, the Tm in data set [2] came out at 47.7 °C.

Turning to GTGCCCGAAAGGGTCCAC ((((((....)))..))), the folding enthalpy in data set [1] is -10.3 kcal/mol. Besides, the Tm in data set [2] stood at 41 °C.

Regarding GTGCCCGAAAGGGTTCAC ((((((....)))..))), in data set [1], the folding enthalpy was -11.8 kcal/mol. Also, the Tm in data set [2] came to 41.1 °C.

For GTGCCCGCGAAAGCGCAC (((..(((....)))))), the folding enthalpy in data set [1] was -13.5 kcal/mol. Besides, in data set [2], the Tm stood at 45.5 °C.

As to GTGCCGCCGAAAGGCCAC (((..(((....)))))), the folding enthalpy in data set [1] was -9.13 kcal/mol. Moreover, in data set [2], the Tm is 60 °C.

As for GTGCCGGCGAAAGCCCAC (((..(((....)))))), the folding enthalpy in data set [1] was -6.81 kcal/mol. The Tm in data set [2] worked out at 59.9 °C.

With GTGCCGGGAAACCGGCGC (.(((((....))))).), in data set [1], the folding enthalpy was -18.2 kcal/mol. Further, the Tm in data set [2] came to 67.3 °C.

As for GTGCCGTCGAAAGACCAC (((..(((....)))))), the folding enthalpy in data set [1] is -6.11 kcal/mol. Also, the Tm in data set [2] stood at 49.7 °C.

For the sequence GTGCCTCGAAAGAGCAC (((.(((....)))))), the folding enthalpy in data set [1] is -28.5 kcal/mol. The Tm in data set [2] came out at 53.5 °C.

For GTGCGAACGAAAGTTCAC (((..(((....)))))), the folding enthalpy in data set [1] is -12.1 kcal/mol. For the same sequence, the Tm in data set [2] came to 53.3 °C.

With GTGCGACCGAAAGGTCAC (((..(((....)))))), the folding enthalpy in data set [1] is -13.1 kcal/mol. In addition, the Tm in data set [2] was 60 °C.

As to GTGCGAGCGAAAGCTCAC (((..(((....)))))), the folding enthalpy in data set [1] is -12.2 kcal/mol. Further, the Tm in data set [2] was 59.4 °C.

As for GTGCGATCGAAAGATCAC (((..(((....)))))), in data set [1], the folding enthalpy was -18.2 kcal/mol. Moreover, the Tm in data set [2] came out at 44.4 °C.

With GTGCGCCCGAAAGGGCAC (((..(((....)))))), the folding enthalpy in data set [1] was -10.4 kcal/mol. For the same sequence, the Tm in data set [2] came out at 64.3 °C.

Turning to GTGCGCCGAAAGGCTCAC (((.(((....))).))), the folding enthalpy in data set [1] is -29.1 kcal/mol. Moreover, the Tm in data set [2] turned out to be 56.9 °C.

Turning to GTGCGCGAAAGCGACCAC ((((((....)))..))), in data set [1], the folding enthalpy is -10.4 kcal/mol. In addition, the Tm in data set [2] was 43.8 °C.

In the case of GTGCGCGAAAGCGAGCAC ((((((....)))..))), the folding enthalpy in data set [1] was -25.5 kcal/mol. Moreover, the Tm in data set [2] stood at 57.7 °C.

GTGCGCGAAAGCGTTCAC ((((((....)))..))): the folding enthalpy in data set [1] is -11.3 kcal/mol. The Tm in data set [2] worked out at 39.9 °C.

Regarding GTGCGCGGAAACACGCAC (((((.(....).))))), the folding enthalpy in data set [1] is -46.6 kcal/mol. The Tm in data set [2] was 59.7 °C.

As for GTGCGGCGAAAGCCACAC (((.(((....))).))), the folding enthalpy in data set [1] was -29.2 kcal/mol. In addition, the Tm in data set [2] amounted to 62.1 °C.

For GTGCGGGGAAACTCGCAC (((((.(....).))))), the folding enthalpy in data set [1] is -40.1 kcal/mol. Moreover, the Tm in data set [2] worked out at 61.2 °C.
